Assay results as given in ChEMBL document CHEMBL1770122, “Synthesis, antibacterial and antimycobacterial activities of some new 4-aryl/heteroaryl-2,6-dimethyl-3,5-bis-N-(aryl)-carbamoyl-1,4-dihydropyridines” (2011).
Values after ≈ are worked out from the molar mass of the structure shown.

System: Mycobacterium tuberculosis
Experiment: Antimicrobial activity against multidrug-resistant Mycobacterium tuberculosis C110/09 after 4 weeks
Format: functional
Details: C110/09, 672 h
Method in brief: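 L-J proportion method against an MDR clinical isolate resistant to rifampicin, pyrazinamide and isoniazid. Drug in 64, 128 and 256 µg mL-1 dilutions in LJ medium slants, set overnight. Inoculated with 4 mg mL-1 suspension by 3 mm loop, 37 °C, 4 weeks. MIC is the lowest concentration fully inhibiting growth, by CFU versus controls (medium, inoculated, DMSO). Three independent determinations.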

CCc1ccc(C2C(C(=O)Nc3ccccc3)=C(C)NC(C)=C2C(=O)Nc2ccccc2)cc1
MIC: > 256 µg/mL

CC1=C(C(=O)Nc2ccc(C)cc2)C(c2ccccn2)C(C(=O)Nc2ccc(C)cc2)=C(C)N1
MIC: > 256 µg/mL

CC1=C(C(=O)Nc2ccc(C)cc2)C(c2ccc[nH]2)C(C(=O)Nc2ccc(C)cc2)=C(C)N1
MIC: 128 µg/mL (≈ 291 µM)

CC1=C(C(=O)Nc2ccccc2C)C(c2ccccn2)C(C(=O)Nc2ccccc2C)=C(C)N1
MIC: 256 µg/mL (≈ 566 µM)

NC(=O)c1cnccn1 [PYRAZINAMIDE]
MIC: 128 µg/mL (≈ 1040 µM)
